Glyco luc inh – increase of ERlucT glycosylation luciferase signal, primary screen, N-linked glycosylation inhibitor project, D54 ERlucT cells, luminescence, set 2 | D54 ERlucT glycosylation luciferase reporter, 24 h; percent of 100 nM tunicamycin response | reporter increase, % at 12.5 µM | AID 588692, 2011 | 0.23% of 360,000 active;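 active means mean luciferase reporter signal, scaled so untreated is 0 and the glycosylation-blocking control 100, at or above a set limit in every replicate; inconclusive means mean reaches the limit but not every replicate does; inactive means mean below the limit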;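 further: luciferase carries N-glycosylation sites so blocking glycosylation raises the light; 0% = median of neutral control wells and 100% = median of 100 nM tunicamycin wells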
RAD54 inh – inhibitors of human RAD54 branch migration, primary screen, biochemical, fluorescence, single point. inhibition, % at 10.4 µM. DNA repair and recombination protein RAD54-like (Homo sapiens), Q92698. RAD54 Holliday junction branch migration, FAM/BHQ fluorescence. 0.14% of 360,000 active;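 active means mean normalized replicate activity at least 40 and at least half of replicates scoring 40 or more; inconclusive means only one of the two criteria met; inactive means mean below 40 and under half of replicates reaching 40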;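 further: 0% = median of neutral control wells and 100% = median of positive control wells; inhibitors cause a drop in the FAM fluorescence signal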
AF4-AF9 inh – inhibitors of AF4 peptide binding to AF9, primary screen, biochemical, AlphaScreen, biotin-AF4 peptide, FLAG-AF9, single point; Protein AF-9 (Homo sapiens), P42568; inhibition, % at 10 µM; 0.47% of 350,000 active;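 active means every replicate reaching a set inhibition limit, whatever the replicate mean, cut at about 25% in these data; inconclusive means mean inhibition reaches that limit but some replicates miss it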;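 further: 0% = plate neutral control median and 100% = total signal loss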
FN deposit inh – inhibitors of fibronectin matrix deposition, primary screen, AH1F cells, Alexa488-fibronectin fluorescence, plate reader. AH1F fibroblasts, overnight. inhibition, % at 12.6 µM. 0.086% of 350,000 active. AID 743247, 2014;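 active means mean inhibition across replicates of 30% or more, regardless of how many single replicates reach that level; inconclusive means mean under 30% yet at least half of replicates reach 30%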;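 further: positive control wells lacked labelled fibronectin entirely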
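material = AH1F fibroblast monolayer depositing Alexa488-labelled fibronectin into matrix | amount = 10000 AH1F cells/well | buffer or medium = DMEM plus 2% serum, read in PBS | incubation = 1 h cell adhesion before compound, then overnight fibronectin incubation | detection = fluorescence at 485 nm excitation, 525 nm emission | evaluation = percent inhibition as loss of matrix-bound fibronectin fluorescence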
RAD52 anneal inh – RAD52 DNA annealing inhibitors, primary screen, biochemical, FRET, single point, set 2; recombinant RAD52 DNA annealing, FRET fluorescence; 0.46% of 360,000 active; AID 651710, 2012; inhibition, % at 18.7 µM; DNA repair protein RAD52 homolog (Homo sapiens), P43351;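 active means every replicate showing at least 50% inhibition; inconclusive means mean inhibition at least 50% but not in every replicate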
Target sequence (P43351 whole entry, looked up): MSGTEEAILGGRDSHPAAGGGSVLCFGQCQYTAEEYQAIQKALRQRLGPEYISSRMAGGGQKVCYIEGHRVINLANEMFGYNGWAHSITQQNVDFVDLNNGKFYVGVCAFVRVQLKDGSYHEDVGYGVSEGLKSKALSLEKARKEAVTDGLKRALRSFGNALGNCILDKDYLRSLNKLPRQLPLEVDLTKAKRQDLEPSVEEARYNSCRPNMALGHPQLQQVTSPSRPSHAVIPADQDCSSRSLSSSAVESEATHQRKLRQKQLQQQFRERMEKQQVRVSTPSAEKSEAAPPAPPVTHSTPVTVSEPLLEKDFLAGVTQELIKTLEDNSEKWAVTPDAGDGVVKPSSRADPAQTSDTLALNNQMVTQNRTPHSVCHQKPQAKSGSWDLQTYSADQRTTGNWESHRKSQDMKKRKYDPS
* = called active by the depositor; ? = inconclusive; · = not tested or not shown. Shown are actives, neighbours in structure and some others; about 0.92% of the full set was active somewhere.

SMILES	Glyco luc inh	RAD54 inh	AF4-AF9 inh	FN deposit inh	RAD52 anneal inh
Cc1ccccc1OCC(O)CN1CCN(CCN2C(=O)c3cccc4cccc(c34)C2=O)CC1 (centres undefined)	20.2	·	10.8	3.0	1.1
C1=C2C[N+]3(CCCC3)CC2Cc2ccc3ccccc3c21 (centres undefined)	4.2	54.1*	·	·	23.2
C=CC(=O)Nc1cccc(Oc2ccnc(Nc3ccc(N4CCN(C)CC4)cc3)n2)c1	-14.4	?	70.1*	·	93.0*
CO[C@@H]1CN(C)C(=O)c2cc(NC(=O)C3CC3)ccc2OC[C@@H](C)N(Cc2cc(F)ccc2F)C[C@H]1C	·	2.1	0.3	1.1	7.9
CCOc1cc(S(=O)(=O)NCc2ccc(OC)cc2)c(OCC)cc1-n1cnnn1	29.8*	1.3	·	-1.4	·
Cc1cccc(N2CCN(S(=O)(=O)c3cn(C)cn3)CC2)c1C	2.9	1.7	-1.0	42.5*	-0.7
CC1(c2nnc(-c3ccncc3)o2)CC(c2ccc(F)cc2)=NO1 (centres undefined)	0.1	-1.2	33.9*	12.8	-2.6
COCCCNc1cc(C)nc2ccccc12	0.9	4.1	·	10.2	-13.7
COc1cccc(OCc2nnc(SCc3cc(=O)[nH]c4ccccc34)o2)c1	0.5	·	38.3*	-3.1	-6.4
COc1cccc(-c2ccc3c(c2)[C@@H]2[C@@H](CCN2C(=O)C2CCCCC2)[C@H](CO)N3)c1	·	·	36.1*	-2.7	-13.4
Cc1ccccc1N/N=C/c1c(C)nc2ccccn12	0.0	12.1	25.6*	-1.0	-8.5
COC(=O)C[C@@H]1C[C@@H]2c3cc(NC(=O)Nc4ccc(OC)cc4)ccc3O[C@@H]2[C@@H](CO)O1	·	·	-2.1	-7.6	-4.6
CCC(=O)N1CC2(C1)[C@@H](c1ccccc1)[C@@H](CO)N2CCC(F)(F)F	·	·	-0.5	·	1.7
COc1cccc2c(=O)n(CC(=O)Nc3ccc(F)cc3F)ccc12	0.0	-5.6	3.2	-4.7	-81.6
Cc1noc(C)c1NC(=O)Nc1ccc2c(c1)C(=O)N([C@@H](C)CO)C[C@H](C)[C@@H](CN(C)Cc1ccc(Oc3ccccc3)cc1)O2	·	-0.7	3.7	·	-7.9
O=C(CN1CCCCC1)Nc1ccccc1	0.5	0.3	·	-34.8	·
O=c1c2ccccc2sn1-c1nccs1	2.0	·	-13.7	37.9*	1.0
COc1ccc(NC(=S)N(CCCN2CCCC2)Cc2cccn2Cc2ccc(Cl)cc2)cc1Cl	-6.9	15.5	33.0*	4.4	-6.5
Cc1cccc(NC(=O)c2ccc(C3SCC(=O)N3CCc3ccccc3)cc2)c1 (centres undefined)	-7.2	2.7	-6.6	32.6*	-3.8
Cc1ccc(S(=O)(=O)N(C)C[C@H]2Oc3ccc(NC(=O)Nc4ccc(F)cc4)cc3C(=O)N([C@@H](C)CO)C[C@@H]2C)cc1	·	2.1	2.1	·	-9.0
CCOc1ccc(C(C)=O)cc1COc1cccnc1[N+](=O)[O-]	30.3*	-0.9	-4.7	-0.9	-12.6
C[C@H](CO)N1C[C@H](C)[C@@H](CN(C)Cc2ccc(C(=O)O)cc2)Oc2ccc(N(C)C)cc2CC1=O	·	6.0	1.8	6.5	6.8
CCN(CC)CCn1c2ccccc2c2cnc(N=CN(C)C)c(C#N)c21	?	96.6*	·	·	·
Cc1nc2ncccn2c1-c1csc(Nc2ccc(N(C)C)cc2)n1	51.3*	·	44.3*	-20.8	3.8
COc1cc(OC)cc(C2=Cc3ccc(OC)cc3C(CC(C)=O)N2c2ccc(C#CC3(N)CCCCC3)cc2)c1 (centres undefined)	·	·	10.1	-9.4	-10.7
SMILES	Glyco luc inh	RAD54 inh	AF4-AF9 inh	FN deposit inh	RAD52 anneal inh
CN=c1scc(-c2ccccc2F)n1/N=C/c1ccc[nH]1	-20.2	·	45.4*	1.3	-3.8
CCOc1cc(-c2sc(Nc3cc(C)ccc3OC)n[n+]2-c2ccccc2)ccc1OC	2.7	-7.0	15.5	-9.1	-16.3
O=C(c1ccccc1)[C@H]1CC=CC[C@H]1C(=O)O	1.7	10.7	·	·	·
C[C@H](O)C#Cc1ccc2c(c1)O[C@@H](CN(C)C)[C@H](C)CN([C@H](C)CO)S2(=O)=O	·	5.3	-2.9	48.1*	-1.0
C[C@@H]1CN([C@H](C)CO)C(=O)c2cc(N(C)C)ccc2O[C@H]1CN(C)Cc1ccc(Oc2ccccc2)cc1	·	2.9	39.8*	9.8	-8.1
Cc1[nH]nc2c1C(c1ccc(-c3ccccc3C#N)o1)C(C#N)=C(N)O2 (centres undefined)	25.4*	-0.5	·	·	·
COc1ccc(CN2CC3(C2)CN(C(=O)CN(C)C)[C@@H](CO)c2[nH]c4cc(OC)ccc4c23)cc1	·	·	9.1	·	67.5*
Cc1ccc(S(=O)(=O)N2C[C@@H](O)COC[C@@H]3O[C@@H](CC(=O)NCC4CCCCC4)CC[C@H]32)cc1	·	6.8	20.0	-12.8	60.0*
CN(C)CCCNC(=O)C[C@H]1C[C@H](C(=O)N2CCCCC2)[C@@]2(C)c3[nH]c4cc(-c5ccco5)ccc4c3CCN2C1=O	-0.5	11.7	23.9	8.3	29.9
CCOc1ccc(C(C(=O)NCC2CCCO2)N(C(=O)c2snc(C(N)=O)c2N)c2ccc3c(c2)OCCO3)cc1 (centres undefined)	-4.8	3.0	27.2*	1.3	-3.2
CO[C@H](CN(C)S(=O)(=O)c1ccccc1)[C@@H](C)CN(C(=O)Nc1ccccc1F)[C@@H](C)CO	·	-3.9	-1.1	-7.1	-9.1
OC[C@@H]1Nc2ccc(C#Cc3ccccc3)cc2[C@H]2[C@@H]1CCN2Cc1nccs1	·	4.6	-2.1	-12.0	·
COc1ccc(-c2ccc3c(c2)[C@@H]2[C@@H](CCN2C(=O)C2CC2)[C@@H](CO)N3C)cc1	·	10.0	0.6	6.6	68.3*
CCOc1ccc2c(c1)C(NC(C)=O)C(=O)N2CCN1CCOCC1 (centres undefined)	0.4	-31.0	25.0*	-6.8	21.7
CC(C)Nc1ncnc2c1cnn2-c1ccccc1	-8.6	-11.2	1.3	-11.9	-0.6
CN1/C(=C\C=C(/C#N)C(=O)Nc2ccccc2F)C(C)(C)c2ccccc21	-1.9	·	·	-3.1	·

High-throughput results (PubChem)
